Laboratory results taken from ChEMBL document CHEMBL1142148, “Antibiotic susceptibility profile of bifidobacteria as affected by oxgall, acid, and hydrogen peroxide stress” (2007).
In brackets after ≈: the same amount, converted by molar mass.

What was measured:
[1] = test system: Bifidobacterium pseudolongum; assay: Antimicrobial activity against 60 min 1 M HCl-stressed Bifidobacterium pseudolongum ATCC 25562 after 18 hrs; format: functional
Outline: (§1)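 Mid-log MRS culture pelleted and resuspended in MRS broth brought to pH 2.0 with 1 M HCl, held anaerobically at 37°C for 60 min, then subcultured in MRS (pH 6.5) for 24 h anaerobically before MIC testing by broth microdilution (as for unstressed cells). Table footnote gives 18 h anaerobic regrowth after the stress. MIC is the median of four repetitions.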

Bifidobacterium longum [2] = assay: Antimicrobial activity against 90 mins hydrogen peroxide-stressed Bifidobacterium longum R0175 after 18 hrs; format: functional
Outline: (§2)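 Stress applied for 90 min at 37°C under anaerobic conditions, using MRS (initial pH 6.5) containing H2O2 at each strain's own inhibitory concentration. The H2O2 level was set beforehand by microplate tolerance testing. Challenged cells were regrown in MRS for 24 h (footnote: 18 h) before MIC testing by broth microdilution. Median of four repetitions.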

Bifidobacterium breve [3] = assay: Antimicrobial activity against 60 min 1 M HCl-stressed Bifidobacterium breve ATCC 15700 after 18 hrs; format: functional; outline: as §1
Bifidobacterium animalis [4] = assay: Antimicrobial activity against 90 mins oxgall-stressed Bifidobacterium animalis ATCC 27536 after 18 hrs; format: functional
Outline: (§3)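 Cells pelleted from mid-log MRS culture and resuspended in MRS (initial pH 6.5) with 0.3% (wt/vol) oxgall for 90 min anaerobically at 37°C. They were then regrown in MRS pH 6.5 for 24 h (footnote: 18 h) anaerobically and tested for MIC by the same broth microdilution assay. Median of four repetitions.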

Bifidobacterium longum [5] = assay: Antimicrobial activity against 90 mins oxgall-stressed Bifidobacterium longum P/N 601377 after 18 hrs; format: functional; outline: as §3
Bifidobacterium bifidum [6] = assay: Antimicrobial activity against 90 mins oxgall-stressed Bifidobacterium bifidum BB12 after 18 hrs; format: functional; outline: as §3
Bifidobacterium breve [7] = assay: Antimicrobial activity against 60 min 1 M HCl-stressed Bifidobacterium breve R0070 after 18 hrs; format: functional; outline: as §1
Bifidobacterium longum [8] = assay: Antimicrobial activity against 60 min 1 M HCl-stressed Bifidobacterium longum ATCC 15707 after 18 hrs; format: functional; outline: as §1
Bifidobacterium longum [9] = assay: Antimicrobial activity against 90 mins oxgall-stressed Bifidobacterium longum ATCC 15708 after 18 hrs; format: functional; outline: as §3
[10] = test system: Bifidobacterium pseudolongum; assay: Antimicrobial activity against 90 mins oxgall-stressed Bifidobacterium pseudolongum ATCC 25562 after 18 hrs; format: functional; outline: as §3
Bifidobacterium longum [11] = assay: Antimicrobial activity against 90 mins oxgall-stressed Bifidobacterium longum ATCC 15707 after 18 hrs; format: functional; outline: as §3
[12] = test system: Bifidobacterium thermophilum; assay: Antimicrobial activity against Bifidobacterium thermophilum ATCC 25866; format: functional
Outline: (§4)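 Broth microdilution in MRS plus 0.05% L-cysteine-HCl. Mid-log culture adjusted to OD650 0.1, giving about 2.5 × 10^4 to 5.0 × 10^4 CFU/well, then added to twofold serial dilutions of agent. Plates incubated anaerobically at 37°C for 18 h and read at OD650. MIC is the lowest concentration matching the uninoculated blank OD, taken as the median of four repeats.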

Bifidobacterium longum [13] = assay: Antimicrobial activity against 90 mins hydrogen peroxide-stressed Bifidobacterium longum P/N 601377 after 18 hrs; format: functional; outline: as §2
Bifidobacterium animalis [14] = assay: Antimicrobial activity against 90 mins hydrogen peroxide-stressed Bifidobacterium animalis ATCC 27536 after 18 hrs; format: functional; outline: as §2
[15] = test system: Bifidobacterium pseudolongum; assay: Antimicrobial activity against Bifidobacterium pseudolongum ATCC 25562; format: functional; outline: as §4
[16] = test system: Bifidobacterium thermophilum; assay: Antimicrobial activity against 90 mins oxgall-stressed Bifidobacterium thermophilum ATCC 25866 after 18 hrs; format: functional; outline: as §3
Bifidobacterium longum [17] = assay: Antimicrobial activity against Bifidobacterium longum ATCC 15708; format: functional; outline: as §4
Bifidobacterium breve [18] = assay: Antimicrobial activity against 90 mins oxgall-stressed Bifidobacterium breve ATCC 15700 after 18 hrs; format: functional; outline: as §3
Bifidobacterium bifidum [19] = assay: Antimicrobial activity against 90 mins hydrogen peroxide-stressed Bifidobacterium bifidum BB12 after 18 hrs; format: functional; outline: as §2
[20] = Antimicrobial activity against 60 min 1 M HCl-stressed Bifidobacterium infantis ATCC 15697 after 18 hrs; format: functional, Bifidobacterium longum subsp. infantis; conditions: Bifidobacterium longum; outline: as §1
Bifidobacterium bifidum [21] = assay: Antimicrobial activity against 60 min 1 M HCl-stressed Bifidobacterium bifidum R0071 after 18 hrs; format: functional; outline: as §1
[22] = Antimicrobial activity against Bifidobacterium infantis ATCC 15697; format: functional, Bifidobacterium longum subsp. infantis; conditions: Bifidobacterium longum; outline: as §4
Bifidobacterium longum [23] = assay: Antimicrobial activity against 90 mins hydrogen peroxide-stressed Bifidobacterium longum ATCC 15707 after 18 hrs; format: functional; outline: as §2
Bifidobacterium breve [24] = assay: Antimicrobial activity against 90 mins hydrogen peroxide-stressed Bifidobacterium breve ATCC 15700 after 18 hrs; format: functional; outline: as §2
Bifidobacterium longum [25] = assay: Antimicrobial activity against 60 min 1 M HCl-stressed Bifidobacterium longum R0175 after 18 hrs; format: functional; outline: as §1
Bifidobacterium bifidum [26] = assay: Antimicrobial activity against 90 mins oxgall-stressed Bifidobacterium bifidum R0071 after 18 hrs; format: functional; outline: as §3
Bifidobacterium bifidum [27] = assay: Antimicrobial activity against Bifidobacterium bifidum BB12; format: functional; outline: as §4
Bifidobacterium bifidum [28] = assay: Antimicrobial activity against 90 mins hydrogen peroxide-stressed Bifidobacterium bifidum R0071 after 18 hrs; format: functional; outline: as §2
Bifidobacterium breve [29] = assay: Antimicrobial activity against 90 mins oxgall-stressed Bifidobacterium breve R0070 after 18 hrs; format: functional; outline: as §3
Bifidobacterium longum [30] = assay: Antimicrobial activity against 60 min 1 M HCl-stressed Bifidobacterium longum P/N 601377 after 18 hrs; format: functional; outline: as §1
Bifidobacterium longum [31] = assay: Antimicrobial activity against Bifidobacterium longum ATCC 15707; format: functional; outline: as §4
Bifidobacterium bifidum [32] = assay: Antimicrobial activity against 60 min 1 M HCl-stressed Bifidobacterium bifidum BB12 after 18 hrs; format: functional; outline: as §1
[33] = Antimicrobial activity against 90 mins oxgall-stressed Bifidobacterium infantis ATCC 15697 after 18 hrs; format: functional, Bifidobacterium longum subsp. infantis; conditions: Bifidobacterium longum; outline: as §3
Bifidobacterium animalis [34] = assay: Antimicrobial activity against Bifidobacterium animalis ATCC 27536; format: functional; outline: as §4
Bifidobacterium bifidum [35] = assay: Antimicrobial activity against 90 mins oxgall-stressed Bifidobacterium bifidum ATCC 15696 after 18 hrs; format: functional; outline: as §3
Bifidobacterium longum [36] = assay: Antimicrobial activity against Bifidobacterium longum R0175; format: functional; outline: as §4
Bifidobacterium longum [37] = assay: Antimicrobial activity against 90 mins hydrogen peroxide-stressed Bifidobacterium longum ATCC 15708 after 18 hrs; format: functional; outline: as §2
[38] = test system: Bifidobacterium thermophilum; assay: Antimicrobial activity against 90 mins hydrogen peroxide-stressed Bifidobacterium thermophilum ATCC 25866 after 18 hrs; format: functional; outline: as §2
Bifidobacterium breve [39] = assay: Antimicrobial activity against Bifidobacterium breve R0070; format: functional; outline: as §4
Bifidobacterium longum [40] = assay: Antimicrobial activity against Bifidobacterium longum P/N 601377; format: functional; outline: as §4
Bifidobacterium bifidum [41] = assay: Antimicrobial activity against Bifidobacterium bifidum ATCC 15696; format: functional; outline: as §4
Bifidobacterium breve [42] = assay: Antimicrobial activity against 90 mins hydrogen peroxide-stressed Bifidobacterium breve R0070 after 18 hrs; format: functional; outline: as §2
[43] = test system: Bifidobacterium thermophilum; assay: Antimicrobial activity against 60 min 1 M HCl-stressed Bifidobacterium thermophilum ATCC 25866 after 18 hrs; format: functional; outline: as §1
Bifidobacterium breve [44] = assay: Antimicrobial activity against Bifidobacterium breve ATCC 15700; format: functional; outline: as §4
Bifidobacterium bifidum [45] = assay: Antimicrobial activity against Bifidobacterium bifidum R0071; format: functional; outline: as §4
Bifidobacterium longum [46] = assay: Antimicrobial activity against 90 mins oxgall-stressed Bifidobacterium longum R0175 after 18 hrs; format: functional; outline: as §3
Bifidobacterium animalis [47] = assay: Antimicrobial activity against 60 min 1 M HCl-stressed Bifidobacterium animalis ATCC 27536 after 18 hrs; format: functional; outline: as §1

MIC [1]: 0.98 µg/mL (≈ 2.8 µM)
MIC (Bifidobacterium longum [2]): 1.9 µg/mL (≈ 5.44 µM)
MIC (Bifidobacterium breve [3]): 0.98 µg/mL (≈ 2.8 µM)
MIC (Bifidobacterium animalis [4]): 0.98 µg/mL (≈ 2.8 µM)
MIC (Bifidobacterium longum [5]): 0.98 µg/mL (≈ 2.8 µM)
MIC (Bifidobacterium bifidum [6]): 0.98 µg/mL (≈ 2.8 µM)
MIC (Bifidobacterium breve [7]): 3.9 µg/mL (≈ 11.2 µM)
MIC (Bifidobacterium longum [8]): 3.9 µg/mL (≈ 11.2 µM)
MIC (Bifidobacterium longum [9]): 0.98 µg/mL (≈ 2.8 µM)
MIC [10]: 0.98 µg/mL (≈ 2.8 µM)
MIC (Bifidobacterium longum [11]): 0.98 µg/mL (≈ 2.8 µM)
MIC [12]: 0.98 µg/mL (≈ 2.8 µM)
MIC (Bifidobacterium longum [13]): 0.98 µg/mL (≈ 2.8 µM)
MIC (Bifidobacterium animalis [14]): 3.9 µg/mL (≈ 11.2 µM)
MIC [15]: 3.9 µg/mL (≈ 11.2 µM)
MIC [16]: 1.9 µg/mL (≈ 5.44 µM)
MIC (Bifidobacterium longum [17]): 7.8 µg/mL (≈ 22.3 µM)
MIC (Bifidobacterium breve [18]): 3.9 µg/mL (≈ 11.2 µM)
MIC (Bifidobacterium bifidum [19]): 0.98 µg/mL (≈ 2.8 µM)
MIC [20]: 0.98 µg/mL (≈ 2.8 µM)
MIC (Bifidobacterium bifidum [21]): 0.98 µg/mL (≈ 2.8 µM)
MIC [22]: 7.8 µg/mL (≈ 22.3 µM)
MIC (Bifidobacterium longum [23]): 0.98 µg/mL (≈ 2.8 µM)
MIC (Bifidobacterium breve [24]): 3.9 µg/mL (≈ 11.2 µM)
MIC (Bifidobacterium longum [25]): 0.98 µg/mL (≈ 2.8 µM)
MIC (Bifidobacterium bifidum [26]): 0.98 µg/mL (≈ 2.8 µM)
MIC (Bifidobacterium bifidum [27]): 31.2 µg/mL (≈ 89.3 µM)
MIC (Bifidobacterium bifidum [28]): 0.98 µg/mL (≈ 2.8 µM)
MIC (Bifidobacterium breve [29]): 0.98 µg/mL (≈ 2.8 µM)
MIC (Bifidobacterium longum [30]): 0.98 µg/mL (≈ 2.8 µM)
MIC (Bifidobacterium longum [31]): 15.6 µg/mL (≈ 44.6 µM)
MIC (Bifidobacterium bifidum [32]): 0.98 µg/mL (≈ 2.8 µM)
MIC [33]: 0.98 µg/mL (≈ 2.8 µM)
MIC (Bifidobacterium animalis [34]): 15.6 µg/mL (≈ 44.6 µM)
MIC (Bifidobacterium bifidum [35]): 0.98 µg/mL (≈ 2.8 µM)
MIC (Bifidobacterium longum [36]): 7.8 µg/mL (≈ 22.3 µM)
MIC (Bifidobacterium longum [37]): 3.9 µg/mL (≈ 11.2 µM)
MIC [38]: 3.9 µg/mL (≈ 11.2 µM)
MIC (Bifidobacterium breve [39]): 15.6 µg/mL (≈ 44.6 µM)
MIC (Bifidobacterium longum [40]): 0.98 µg/mL (≈ 2.8 µM)
MIC (Bifidobacterium bifidum [41]): 0.98 µg/mL (≈ 2.8 µM)
MIC (Bifidobacterium breve [42]): 0.98 µg/mL (≈ 2.8 µM)
MIC [43]: 3.9 µg/mL (≈ 11.2 µM)
MIC (Bifidobacterium breve [44]): 3.9 µg/mL (≈ 11.2 µM)
MIC (Bifidobacterium bifidum [45]): 1.9 µg/mL (≈ 5.44 µM)
MIC (Bifidobacterium longum [46]): 0.98 µg/mL (≈ 2.8 µM)
MIC (Bifidobacterium animalis [47]): 0.98 µg/mL (≈ 2.8 µM)
SMILES: CC1(C)S[C@@H]2[C@H](NC(=O)[C@H](N)c3ccccc3)C(=O)N2[C@H]1C(=O)O [AMPICILLIN]
